In one series the test system is THP1 macrophages. Description: In vitro phagocytosis of opsonized nanobeads by THP1 macrophages. The series is classed as cell-based, human. Conditions: THP1, DMSO solvent. The essentials:
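Fluorescent 100-nm streptavidin-coated polystyrene beads, opsonized with antistreptavidin antibody, with or without attached hCD47, given to THP1 cells in vitro. Phagocytosis scored at 45 min. Cultures fixed without permeabilization, and non-ingested beads immunostained with a secondary antibody against the antistreptavidin opsonin. Data as means ± SEM.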

The nature of series [1]: Organ localization of nanobeads by whole-body NIRF imaging. In kind it is in vivo, mouse (NSG). The conditions noted are these: NIRF beads.
The subject of the next series is macrophages / phagocytes. Description: Circulation of nanobeads in NSG mice. In kind it is in vivo, mouse (NSG). Conditions: opsonized nanobeads, i.v.

For `Cc1ccc2c(c1)C(=O)C1(O)CCN(c3ccccc3)C1=N2` (stereo not shown) [blebbistatin], in the series with THP1 macrophages (50 µM, inhibition of myosin-IIA), the “inhibition of uptake by 50 µM compound” value was “inhibited”. In the case of `O=S(=O)(O)c1ccc2cc(N=Nc3cc(S(=O)(=O)O)c4cccnc4c3O)ccc2c1` [NSC-87877], the “reversal of hCD47 inhibition of uptake” value in the series with THP1 macrophages (SHP1 inhibition, hCD47 beads) was “blocks the inhibition of uptake by hCD47”.

B1: mCD47: recombinant mouse CD47 (protein, UniProt Q61735 19-303, looked up)
Leukocyte surface antigen CD47: QLLFSNVNSIEFTSCNETVVIPCIVRNVEAQSTEEMFVKWKLNKSYIFIYDGNKNSTTTDQNFTSAKISVSDLINGIASLKMDKRDAMVGNYTCEVTELSREGKTVIELKNRTVSWFSPNEKILIVIFPILAILLFWGKFGILTLKYKSSHTNKRIILLLVAGLVLTVIVVVGAILLIPGEKPVKNASGLGLIVISTGILILLQYNVFMTAFGMTSFTIAILITQVLGYVLALVGLCLCIMACEPVHGPLLISGLGIIALAELLGLVYMKFVASNQRTIQPPRNR
For B1, the “splenic / organ localization of nanobeads” value in series [1] is reported as “moderate but suppressed splenic localization”. For the same molecule, the “effect on circulation / clearance of nanobeads” value in the series on macrophages / phagocytes was “enhanced persistence in circulation”.

These data come from PMC3966479 (Science (New York, N.Y.), 2013).
